Assay results published in ChEMBL document CHEMBL2062515, “Synthesis and evaluation of novel radioligands for positron emission tomography imaging of metabotropic glutamate receptor subtype 1 (mGluR1) in rodent brain” (J Med Chem, 2012).

Columns and labels:
Blood [1] = test: Biodistribution in mouse blood at 4.8 MBq/140 uL, iv after 1 min by gamma counting; format: ADME, organism-based; settings: in vivo
In short: (§1)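 Mice received the radioligand in saline by tail vein (4.8 MBq/140 μL, 40 pmol). Four mice per time point were killed by cervical dislocation at 1, 5, 15, 30 and 60 min. Tissues were removed quickly and counted in an autogamma counter. Data are decay-corrected % injected dose per gram of wet tissue, mean ± SE, n = 4.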

Heart [2] = test: Biodistribution in mouse heart at 4.8 MBq/140 uL, iv after 1 min by gamma counting; format: ADME, organism-based; settings: in vivo; in short: as §1
Liver [3] = test: Biodistribution in mouse liver at 4.8 MBq/140 uL, iv after 1 min by gamma counting; format: ADME, organism-based; settings: in vivo; in short: as §1
Spleen [4] = test: Biodistribution in mouse spleen at 4.8 MBq/140 uL, iv after 1 min by gamma counting; format: ADME, organism-based; settings: in vivo
In short: (§2)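 [¹¹C]radioligand in saline (4.8 MBq/140 μL, 40 pmol) injected via tail vein; four mice per time point killed by cervical dislocation at 1, 5, 15, 30, 60 min. Tissues (small intestine including contents) removed, counted in autogamma counter, decay-corrected, expressed as % injected dose per gram wet tissue; mean SE, n = 4.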

Kidney [5] = test: Biodistribution in mouse kidney at 4.8 MBq/140 uL, iv after 1 min by gamma counting; format: ADME, organism-based; settings: in vivo; in short: as §1
Muscle tissue [6] = test: Biodistribution in mouse muscle at 4.8 MBq/140 uL, iv after 1 min by gamma counting; format: ADME, organism-based; settings: in vivo; in short: as §1
Brain [7] = test: Biodistribution in mouse brain at 4.8 MBq/140 uL, iv after 1 min by gamma counting; format: ADME, organism-based; settings: in vivo; in short: as §1
Blood [8] = test: Biodistribution in mouse blood at 4.8 MBq/140 uL, iv after 5 mins by gamma counting; format: ADME, organism-based; settings: in vivo; in short: as §1
Liver [9] = test: Biodistribution in mouse liver at 4.8 MBq/140 uL, iv after 5 mins by gamma counting; format: ADME, organism-based; settings: in vivo; in short: as §1
Mus musculus [10] = test: Biodistribution in mouse small intestine at 4.8 MBq/140 uL, iv after 5 mins by gamma counting; format: ADME, organism-based; settings: in vivo; in short: as §2
Muscle tissue [11] = test: Biodistribution in mouse muscle at 4.8 MBq/140 uL, iv after 5 mins by gamma counting; format: ADME, organism-based; settings: in vivo; in short: as §2
Blood [12] = test: Biodistribution in mouse blood at 4.8 MBq/140 uL, iv after 15 mins by gamma counting; format: ADME, organism-based; settings: in vivo, 0.25 h; in short: as §1
Heart [13] = test: Biodistribution in mouse heart at 4.8 MBq/140 uL, iv after 15 mins by gamma counting; format: ADME, organism-based; settings: in vivo, 0.25 h; in short: as §1
Lung [14] = test: Biodistribution in mouse lung at 4.8 MBq/140 uL, iv after 15 mins by gamma counting; format: ADME, organism-based; settings: in vivo, 0.25 h; in short: as §1
Spleen [15] = test: Biodistribution in mouse spleen at 4.8 MBq/140 uL, iv after 15 mins by gamma counting; format: ADME, organism-based; settings: in vivo, 0.25 h; in short: as §2
Muscle tissue [16] = test: Biodistribution in mouse muscle at 4.8 MBq/140 uL, iv after 15 mins by gamma counting; format: ADME, organism-based; settings: in vivo, 0.25 h; in short: as §1
Mus musculus [17] = test: Biodistribution in mouse testis at 4.8 MBq/140 uL, iv after 15 mins by gamma counting; format: ADME, organism-based; settings: in vivo, 0.25 h; in short: as §2
Brain [18] = test: Biodistribution in mouse brain at 4.8 MBq/140 uL, iv after 15 mins by gamma counting; format: ADME, organism-based; settings: in vivo, 0.25 h; in short: as §1
Heart [19] = test: Biodistribution in mouse heart at 4.8 MBq/140 uL, iv after 30 mins by gamma counting; format: ADME, organism-based; settings: in vivo, 0.5 h; in short: as §1
Lung [20] = test: Biodistribution in mouse lung at 4.8 MBq/140 uL, iv after 30 mins by gamma counting; format: ADME, organism-based; settings: in vivo, 0.5 h; in short: as §1
Liver [21] = test: Biodistribution in mouse liver at 4.8 MBq/140 uL, iv after 30 mins by gamma counting; format: ADME, organism-based; settings: in vivo, 0.5 h; in short: as §1
Mus musculus [22] = test: Biodistribution in mouse testis at 4.8 MBq/140 uL, iv after 30 mins by gamma counting; format: ADME, organism-based; settings: in vivo, 0.5 h; in short: as §2
Blood [23] = test: Biodistribution in mouse blood at 4.8 MBq/140 uL, iv after 60 mins by gamma counting; format: ADME, organism-based; settings: in vivo, 1 h; in short: as §1
Heart [24] = test: Biodistribution in mouse heart at 4.8 MBq/140 uL, iv after 60 mins by gamma counting; format: ADME, organism-based; settings: in vivo, 1 h; in short: as §1
Liver [25] = test: Biodistribution in mouse liver at 4.8 MBq/140 uL, iv after 60 mins by gamma counting; format: ADME, organism-based; settings: in vivo, 1 h; in short: as §1
Spleen [26] = test: Biodistribution in mouse spleen at 4.8 MBq/140 uL, iv after 60 mins by gamma counting; format: ADME, organism-based; settings: in vivo, 1 h; in short: as §2
Kidney [27] = test: Biodistribution in mouse kidney at 4.8 MBq/140 uL, iv after 60 mins by gamma counting; format: ADME, organism-based; settings: in vivo, 1 h; in short: as §1
Mus musculus [28] = test: Biodistribution in mouse small intestine at 4.8 MBq/140 uL, iv after 60 mins by gamma counting; format: ADME, organism-based; settings: in vivo, 1 h; in short: as §2
Brain [29] = test: Biodistribution in mouse brain at 4.8 MBq/140 uL, iv after 60 mins by gamma counting; format: ADME, organism-based; settings: in vivo, 1 h; in short: as §1
Cerebellum [30] = test: Drug uptake in Sprague-Dawley rat cerebellum at 16 MBq administered as bolus infusion after 90 mins by PET analysis; format: ADME, organism-based; settings: in vivo, iv, 1.5 h
Thalamus [31] = test: Drug uptake in Sprague-Dawley rat thalamus at 16 MBq administered as bolus infusion after 45 mins by PET analysis; format: ADME, organism-based; settings: in vivo, iv, 0.75 h
Thalamus [32] = test: Drug uptake in Sprague-Dawley rat thalamus at 16 MBq administered as bolus infusion after 90 mins by PET analysis; format: ADME, organism-based; settings: in vivo, iv, 1.5 h
Striatum [33] = test: Drug uptake in Sprague-Dawley rat striatum at 16 MBq administered as bolus infusion after 90 mins by PET analysis; format: ADME, organism-based; settings: in vivo, iv, 1.5 h
Cerebellum [34] = test: Drug uptake in Sprague-Dawley rat cerebellum at 17 MBq administered as bolus infusion after 45 mins post injection by PET analysis relative to control in presence of N-[4-[6-(isopropylamino)pyrimidin-4-yl]-1,3-thiazol-2-yl]-4-methoxy-N-methylbenzamide; format: ADME, organism-based; settings: in vivo, iv, 0.75 h
Striatum [35] = test: Drug uptake in Sprague-Dawley rat striatum at 17 MBq administered as bolus infusion by PET analysis in presence of N-[4-[6-(isopropylamino)pyrimidin-4-yl]-1,3-thiazol-2-yl]-4-methoxy-N-methylbenzamide; format: ADME, organism-based; settings: in vivo, iv
Cerebellum [36] = test: Drug uptake in Sprague-Dawley rat cerebellum at 17 MBq administered as bolus infusion by PET analysis in presence of JNJ16259685; format: ADME, organism-based; settings: in vivo, iv
Thalamus [37] = test: Drug uptake in Sprague-Dawley rat thalamus at 17 MBq administered as bolus infusion by PET analysis in presence of JNJ16259685; format: ADME, organism-based; settings: in vivo, iv
Cerebellum [38] = test: Drug uptake in wild type mouse cerebellum at 17 MBq, iv up to 60 mins by PET analysis; format: ADME, organism-based; settings: in vivo, 1 h
Brain [39] = test: Drug uptake in mGluR1 knockout mouse brain at 17 MBq, iv up to 60 mins by PET analysis; format: ADME, organism-based; settings: in vivo, 1 h
[40] = Metabolic stability in Sprague-Dawley rat brain assessed as compound remaining after 90 mins; format: ADME, tissue-based; settings: read-out: Stability
Plasma = test: Metabolic stability in Sprague-Dawley rat plasma assessed as compound remaining after 90 mins; format: ADME, cell-free; settings: 1.5 h
[41] = Ratio of drug uptake in thalamus to pons of Sprague-Dawley rat at 16 MBq administered as bolus infusion; settings: in vivo, iv
[42] = Ratio of drug uptake in striatum to pons of Sprague-Dawley rat at 16 MBq administered as bolus infusion; settings: in vivo, iv
[43] = Ratio of drug uptake in cerebellum to pons of Sprague-Dawley rat at 16 MBq administered as bolus infusion; settings: in vivo, iv

## CC(C)Nc1cc(-c2csc(N(C)C(=O)c3ccc(O[11CH3])cc3)n2)ncn1
Blood [1]
  Drug uptake: 3.79 % ID/g
Heart [2]
  Drug uptake: 4.63 % ID/g
Liver [3]
  Drug uptake: 8.16 % ID/g
Spleen [4]
  Drug uptake: 1.97 % ID/g
Kidney [5]
  Drug uptake: 8.67 % ID/g
Muscle tissue [6]
  Drug uptake: 2.04 % ID/g
Brain [7]
  Drug uptake: 3.1 % ID/g
Blood [8]
  Drug uptake: 1.95 % ID/g
Liver [9]
  Drug uptake: 8.34 % ID/g
Mus musculus [10]
  Drug uptake: 4.55 % ID/g
Muscle tissue [11]
  Drug uptake: 1.22 % ID/g
Blood [12]
  Drug uptake: 0.96 % ID/g
Heart [13]
  Drug uptake: 1.19 % ID/g
Lung [14]
  Drug uptake: 1.91 % ID/g
Spleen [15]
  Drug uptake: 1.98 % ID/g
Muscle tissue [16]
  Drug uptake: 0.95 % ID/g
Mus musculus [17]
  Drug uptake: 0.54 % ID/g
Brain [18]
  Drug uptake: 3.14 % ID/g
Heart [19]
  Drug uptake: 0.91 % ID/g
Lung [20]
  Drug uptake: 1.92 % ID/g
Liver [21]
  Drug uptake: 4.68 % ID/g
Mus musculus [22]
  Drug uptake: 0.38 % ID/g
Blood [23]
  Drug uptake: 0.64 % ID/g
Heart [24]
  Drug uptake: 0.81 % ID/g
Liver [25]
  Drug uptake: 3.97 % ID/g
Spleen [26]
  Drug uptake: 2.36 % ID/g
Kidney [27]
  Drug uptake: 2.92 % ID/g
Mus musculus [28]
  Drug uptake: 3.97 % ID/g
Brain [29]
  Drug uptake: 1.85 % ID/g
Cerebellum [30]
  Drug uptake: 90%
Thalamus [31]
  Drug uptake: Active
Thalamus [32]
  Drug uptake: 80%
Striatum [33]
  Drug uptake: 80%
Cerebellum [34]
  Drug uptake: Active
Striatum [35]
  Drug uptake: Not Active
Cerebellum [36]
  Drug uptake: Not Active
Thalamus [37]
  Drug uptake: Not Active
Cerebellum [38]
  Drug uptake: Active
Brain [39]
  Drug uptake: Not Active
[40]
  remaining at 1.5 h: > 80%
Plasma
  Stability: Unstable
[41]
  Ratio: 5.05
[42]
  Ratio: 4.32
[43]
  Ratio: 6.98
